The text below walks through data of publication PMC4878412 (Cancer chemotherapy and pharmacology, 2015).

The nature of data set [1]: In vivo retention of RK-33 in plasma, liver and lungs 48 h after administration. Conditions: mice, 48 h after intraperitoneal injection of 0.80 mg free RK-33. The procedure, abridged:
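Female athymic NCr-nu/nu mice (4–5 weeks, three animals) got free test compound 0.8 mg i.p. and were killed at 48 h. Blood was drawn intracardially into heparin tubes and spun at 8000 rpm for 5 min. Liver and lungs were weighed and homogenised in 3 volumes cold PBS. Plasma or homogenate (0.1 mL) was extracted with 1 mL chloroform/isopropanol (1:1), shaken 3 min and centrifuged.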

The conditions of data set [2]: free RK-33; no method in this paper, no reference given; cited from earlier work.
Data set [3] relates to DDX3. The following applies: ref [1]; cited from earlier work.
The conditions of data set [4]: ref [1]; cited from earlier work.
For data set [5] the following is noted: ref [1]; cited from earlier work. The source holds these as a separate data set.

Some results are limits rather than exact numbers.

Take RK-33: in data set [1], the RK-33 in liver was below 1 µg/mL, the RK-33 in lungs is below 1 µg/mL and the RK-33 in plasma is below 1 µg/mL. Moreover, the “Systemic half-life (t½)” value in data set [2] was 7.3 h. Moreover, the “Inhibition of DDX3 (in words)” value in data set [3] is “effectively inhibits”. The “Cell cycle effect (in words)” value in data set [4] is recorded as “induce G1 arrest”. Moreover, the “Toxicity in mice (in words)” value in data set [5] is given as “little or no toxicity”.
